The target in experiment [1] is T1, RPA70N (Homo sapiens, UniProt P27694). The experiment can be described thus: Fluorescence polarization anisotropy. Type of experiment: binding. To be noted: for ligand efficiency: from FPA Kd. In a few lines: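 Displacement of a FITC-labelled ATRIP-derived peptide from RPA70N was read as fluorescence polarization anisotropy. Compounds were titrated to give dose-dependent anisotropy changes, from which IC50 was determined. Kd was calculated from IC50 with the Cheng–Prusoff equation and reported as the average of n = 2.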

Experiment [2] relates to DNA-binding domain of RPA. The conditions noted are these: in vitro; cited from earlier work.
The subject of experiment [3] is RPA70N-p53. To be noted: cited from earlier work.
Experiment [4] deals with RPA70N-Rad9. The conditions noted are these: cited from earlier work.
In experiment [5] the target is T1, RPA70N. In words: NMR. Type of experiment: binding. The conditions noted are these: initial fragment hits.
For experiment [6], the target named is full length heterotrimeric RPA (Homo sapiens, UniProt P27694). In words: Electrophoresis mobility shift assay. Type of experiment: binding. To be noted: EMSA, concentrations up to 100 μM. In general terms: Mobility shift assays separate free from complexed probe on a gel.

For the compound `CCOc1ccc2cc(C3CN(C(=O)CCC(=O)O)N=C3c3ccc(Br)cc3)c(Cl)nc2c1` (centres unmarked) [Compound 1, reference compound], the “inhibition of the RPA70N-ATRIP interaction” value in experiment [1] (FPA assay) is on record as “did not inhibit”. Also, the “disruption of RPA interaction with DNA” value in experiment [2] is recorded as “disrupts its interaction with DNA”.

Consider `CC(C)C1=C[C@]23CC[C@@H]4[C@](C)(CCC[C@@]4(C)C(=O)O)[C@H]2C[C@@H]1[C@@H](C(=O)O)[C@@H]3C(=O)O` [Compound 2, fumaropimaric acid], for which the “disruption of RPA70N-p53 interaction” value in experiment [3] was “disrupt both RPA70N-Rad9 and RPA70N-p53 interactions”. For the same compound, the “disruption of RPA70N-Rad9 interaction” value in experiment [4] is “disrupt both RPA70N-Rad9 and RPA70N-p53 interactions”.

As for `O=C(O)c1sc2cc(Cl)ccc2c1Cl` [Compound 3], the “ligand efficiency (LE)” value in experiment [5] worked out at 0.32.

As to `Clc1ccc(-c2nnn[nH]2)cc1` [Compound 4], the “ligand efficiency (LE)” value in experiment [5] is 0.32.

On to `O=C(O)c1sc2cc(-n3c(S)nnc3-c3ccccc3)ccc2c1Cl` [Compound 5], for which the ligand efficiency in experiment [1] is listed as 0.22.

For `O=C(O)c1cc2ccc(-n3c(S)nnc3-c3cccc(Oc4ccccc4)c3)cc2s1` [Compound 13e], the ligand efficiency in experiment [1] is 0.17.

Regarding `O=C(O)c1sc2cc(-n3c(S)nnc3-c3cccc(Oc4ccccc4)c3)ccc2c1Cl` [Compound 14d], the ligand efficiency in experiment [1] came out at 0.18.

As for `O=C(O)c1sc2cc(-n3c(S)nnc3-c3ccc(Br)c(Cl)c3)ccc2c1Cl` [Compound 14n], the “disruption of RPA-ssDNA interactions” value in experiment [6] was “Neither 14q nor 14n showed evidence of disrupting RPA-ssDNA interactions”.

Regarding `O=C(O)c1sc2cc(-n3c(S)nnc3-c3ccc(Cl)c(Cl)c3)ccc2c1Cl` [Compound 14q], in experiment [6], the “disruption of RPA-ssDNA interactions” value is “Neither 14q nor 14n showed evidence of disrupting RPA-ssDNA interactions”.

The values above are taken from paper PMC3728914 (ACS medicinal chemistry letters, 2013).
